In assay [1] the target is T1, Purine nucleoside phosphorylase (Homo sapiens, UniProt P00491).
T1 sequence (P00491 whole entry): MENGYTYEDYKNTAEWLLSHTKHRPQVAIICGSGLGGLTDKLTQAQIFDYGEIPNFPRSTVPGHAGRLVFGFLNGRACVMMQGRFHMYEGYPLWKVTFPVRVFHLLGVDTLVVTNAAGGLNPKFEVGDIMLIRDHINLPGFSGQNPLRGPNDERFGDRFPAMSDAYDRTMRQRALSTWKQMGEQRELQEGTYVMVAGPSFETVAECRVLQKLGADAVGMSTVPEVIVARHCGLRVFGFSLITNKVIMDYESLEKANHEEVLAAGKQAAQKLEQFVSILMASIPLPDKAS
Kind of assay: Inhibition of human purine nucleoside phosphorylase.

The nature of assay [2]: Inhibition of Schistosoma mansoni purine nucleoside phosphorylase. The procedure, abridged:
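Coupled spectrophotometric assay with 5 nM SmPNP (as monomer) in 50 mM potassium phosphate, pH 7.4, with 10 uM inosine and xanthine oxidase 40 milliunits/mL. Uric acid formation read at 293 nm, 25°C, in triplicate. IC50 obtained from rates at six or more inhibitor concentrations. Values are means of at least three independent experiments.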

Assay [3] in a line: Selectivity ratio of IC50 for human purine nucleoside phosphorylase to IC50 for Schistosoma mansoni purine nucleoside phosphorylase.

As usually defined, the IC50 is the concentration that gives 50% inhibition. Regarding `Nc1ncnc2c1ccn2[C@H]1O[C@@H](CO)[C@H](O)[C@@H]1O`, the IC50 amounted to 300 µM in assay [1] and 200 µM in assay [2]. In assay [3], the Ratio IC50 amounted to 1.5.
With `Nc1nc2c(Cc3cccc(Cl)c3)c[nH]c2c(=O)[nH]1`, the half-maximal inhibitory concentration (IC50) amounted to 0.05 µM in assay [1] and 0.5 µM in assay [2]. For the same compound, the Ratio IC50 in assay [3] came to 0.1.
For `CC(C)c1ccc(Cc2c[nH]c3c(=O)[nH]c(N)nc23)cc1`, the IC50 in assay [1] was determined as 0.27 µM; in assay [2] it was 0.15 µM. In assay [3], the Ratio IC50 was 1.8.
With `Nc1nc2c(Cc3ccncc3)c[nH]c2c(=O)[nH]1`, the figures for the IC50 in assay [1] and in assay [2] were 0.1 µM and 3 µM, respectively. In addition, the Ratio IC50 in assay [3] was determined as 0.033.
For `Nc1nc2c(Cc3cccnc3)c[nH]c2c(=O)[nH]1` [PELDESINE], the half-maximal inhibitory concentration (IC50) in assay [1] worked out at 0.2 µM; in assay [2], 0.8 µM. The Ratio IC50 in assay [3] was found to be 0.25.
For the compound `Nc1nc2c(ccn2[C@H]2O[C@@H](CO)[C@H](O)[C@@H]2O)c(=S)[nH]1`, the 50% inhibitory concentration (IC50) in assay [1] turned out to be 315 µM; in assay [2], 95 µM. Moreover, the Ratio IC50 in assay [3] came out at 3.3.
As for `Nc1nc2c(Cc3ccc(OCc4ccccc4)cc3)c[nH]c2c(=O)[nH]1`, the IC50 in assay [1] worked out at 0.3 µM; in assay [2] it was 0.5 µM. Also, the Ratio IC50 in assay [3] stood at 0.6.
For the compound `Nc1nc2c(Cc3ccccn3)c[nH]c2c(=O)[nH]1`, the figures for the concentration for half-maximal inhibition (IC50) in assay [1] and in assay [2] were 0.023 µM and 7 µM, respectively. Besides, the Ratio IC50 in assay [3] is 0.003.
Take `Nc1nc2c(Cc3ccccc3)c[nH]c2c(=O)[nH]1`: the IC50 in assay [2] was found to be 1.4 µM.
For the compound `O=c1nc[nH]c2c([C@H]3O[C@@H](CO)[C@H](O)[C@@H]3O)[nH]nc12`, the values for the half-inhibitory concentration (IC50) in assay [1] and in assay [2] were 300 µM and 47 µM, respectively. Also, the Ratio IC50 in assay [3] was 6.4.
